In ChEMBL document CHEMBL1142659, “The role of intracellularly released formaldehyde and butyric acid in the anticancer activity of acyloxyalkyl esters” (J Med Chem, 2005):

Assays:
Format in all cases: functional, cell-based
[1] = Concentration required for 50% inhibition of human MES-DX5 cell proliferation
Method in brief: (§1)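 Solid-tumour lines (HT-29, PC-3, MES-SA, and its mdr-1/P-glycoprotein-high MES-SA/Dx5 subclone) were seeded at (2.5-5) × 10^3 cells per well. They were exposed to escalating prodrug concentrations for 4 days, then harvested. Proliferation was measured by Hoechst DNA staining, and IC50 values are given in µM.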

[2] = system: MES-SA; test: Concentration required for 50% inhibition of human MES-SA cell proliferation; method in brief: as §1
[3] = system: PC-3; test: Concentration required for 50% inhibition of human PC-3 cell proliferation; method in brief: as §1
[4] = system: HL-60; test: Concentration required for 50% inhibition of human HL-60 cell proliferation
Method in brief: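 HL-60 leukemia cells, including the multidrug-resistant HL-60/MX2 subline with altered topoisomerase II activity, were seeded at (2.5-5) × 10^3 cells per well. They were exposed to escalating prodrug concentrations for 4 days. Proliferation was read by Alamar blue, and IC50 values are given in µM.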

[5] = system: HT-29; test: Concentration required for 50% inhibition of human HT-29 cell proliferation; method in brief: as §1

IC50 [3]: 56 µM
IC50 [4]: 36 µM
IC50 [5]: 52 µM
SMILES: CCCC(=O)OCOC(=O)C(C)(C)C [AN-9]
IC50 [1]: 46 µM
IC50 [2]: 40 µM
